Active and inactive are the calls of the source. No cut-off for these calls is given here. Where a SMILES comes first, the peptide text is derived from it. [ ]: non-standard residue; d: D form. ξ: configuration not given here. ξTiq(1-COOH) = O=C(O)C1NCCc2ccccc21
Key:
[1] = target: T1, Pituitary adenylate cyclase-activating polypeptide type I receptor (Homo sapiens, UniProt P41586); assay: Displacement of [125I]Ac-PACAP27 from human recombinant PAC1 receptor expressed in CHO cells by gamma- counter; type: cell-based
Target sequence in this assay (P41586 whole entry): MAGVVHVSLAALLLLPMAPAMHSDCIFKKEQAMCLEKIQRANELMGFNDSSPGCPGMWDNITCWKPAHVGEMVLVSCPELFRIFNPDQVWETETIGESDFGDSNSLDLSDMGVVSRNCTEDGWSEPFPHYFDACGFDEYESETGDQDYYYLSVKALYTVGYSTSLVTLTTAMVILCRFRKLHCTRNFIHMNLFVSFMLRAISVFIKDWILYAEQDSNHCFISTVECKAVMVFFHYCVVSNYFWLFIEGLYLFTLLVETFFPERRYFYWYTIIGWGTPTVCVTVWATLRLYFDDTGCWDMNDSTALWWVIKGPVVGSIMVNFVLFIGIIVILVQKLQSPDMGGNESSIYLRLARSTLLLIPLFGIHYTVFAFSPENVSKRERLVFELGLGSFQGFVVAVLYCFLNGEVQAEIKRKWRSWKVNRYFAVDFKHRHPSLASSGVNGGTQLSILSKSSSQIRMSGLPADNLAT

[2] = target: T1, Pituitary adenylate cyclase-activating polypeptide type I receptor; assay: Antagonist activity at human recombinant PAC1 receptor expressed in CHO cells assessed as reduction in PACAP38-induced calcium mobilization by FLIPR assay; type: functional, cell-based; details: read-out: pA2 (converted)
Summary of the method: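 PAC1-CHO cells were loaded with fluo-4 and preincubated 15 min with antagonist at 0.1, 1 or 10 µM. PACAP38 concentration-response curves for calcium mobilization were then recorded. pA2 was estimated by Schild plot from concentration ratios; 4-10 independent assays in duplicate.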
Target sequence in this assay (P41586 whole entry): as above

[3] = target: T1, Pituitary adenylate cyclase-activating polypeptide type I receptor; assay: Agonist activity at human recombinant PAC1 receptor expressed in CHO cells assessed as PACAP38-induced calcium mobilization at 1 uM by FLIPR assay relative to PACAP38; type: functional, cell-based
Target sequence in this assay (P41586 21-468 limits assumed): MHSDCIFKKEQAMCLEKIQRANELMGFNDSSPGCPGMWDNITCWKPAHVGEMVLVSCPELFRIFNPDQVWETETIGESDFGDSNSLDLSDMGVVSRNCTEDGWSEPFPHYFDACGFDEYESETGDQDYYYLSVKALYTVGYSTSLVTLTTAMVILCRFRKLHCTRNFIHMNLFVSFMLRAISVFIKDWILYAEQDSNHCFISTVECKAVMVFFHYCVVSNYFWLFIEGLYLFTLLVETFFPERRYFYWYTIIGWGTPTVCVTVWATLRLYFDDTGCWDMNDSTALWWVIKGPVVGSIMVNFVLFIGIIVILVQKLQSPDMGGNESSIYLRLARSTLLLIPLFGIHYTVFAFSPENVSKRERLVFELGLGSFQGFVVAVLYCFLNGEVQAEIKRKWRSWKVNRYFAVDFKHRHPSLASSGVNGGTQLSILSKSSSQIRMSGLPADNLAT

[4] = target: T1, Pituitary adenylate cyclase-activating polypeptide type I receptor; assay: Agonist activity at human recombinant PAC1 receptor expressed in CHO cells assessed as PACAP38-induced calcium mobilization at 1 uM by FLIPR assay; type: functional, cell-based
Target sequence in this assay (P41586 whole entry): as the sequence (P41586 whole entry) above

| SMILES | IC50 [1] [nM] | Kb [2] [nM] | Emax [3] | EC50 [4] |
| --- | --- | --- | --- | --- |
| CC[C@H](C)[C@H](NC(=O)CN(C)C(=O)[C@H](CC(=O)O)NC(=O)[C@H](CO)NC(=O)[C@@H](N)Cc1cnc[nH]1)C(=O)N[C@@H](Cc1ccccc1)C(=O)N[C@H](C(=O)N[C@@H](CC(=O)O)C(=O)N[C@@H](CO)C(=O)N[C@@H](Cc1ccc(O)cc1)C(=O)N[C@@H](CO)C(=O)N[C@@H](CCCNC(=N)N)C(=O)N[C@@H](Cc1ccc(O)cc1)C(=O)N[C@@H](CCCNC(=N)N)C(=O)N[C@@H](CCCCN)C(=O)N[C@@H](CCC(N)=O)C(=O)N[C@@H](CCSC)C(=O)N[C@@H](C)C(=O)N[C@H](C(=O)N[C@@H](CCCCN)C(=O)N[C@@H](CCCCN)C(=O)N[C@@H](Cc1ccc(O)cc1)C(=O)N[C@@H](CC(C)C)C(=O)N[C@@H](C)C(=O)N[C@@H](C)C(=O)N[C@H](C(=O)N[C@@H](CC(C)C)C(=O)NCC(=O)N[C@@H](CCCCN)C(=O)N[C@@H](CCCNC(=N)N)C(=O)N[C@@H](Cc1ccc(O)cc1)C(=O)N[C@@H](CCCCN)C(=O)N[C@@H](CCC(N)=O)C(=O)N[C@@H](CCCNC(=N)N)C(=O)N[C@H](C(=O)N[C@@H](CCCCN)C(=O)N[C@@H](CC(N)=O)C(=O)N[C@@H](CCCCN)C(N)=O)C(C)C)C(C)C)C(C)C)[C@@H](C)O | 97 | 4.07 | inactive | Not Active |
| CSCC[C@H](NC(=O)[C@H](CCC(N)=O)NC(=O)[C@H](CCCCN)NC(=O)[C@H](CCCNC(=N)N)NC(=O)[C@H](Cc1ccc(O)cc1)NC(=O)[C@H](CCCNC(=N)N)NC(=O)[C@H](CO)NC(=O)[C@H](Cc1ccc(O)cc1)NC(=O)[C@H](CO)NC(=O)[C@H](CC(=O)O)NC(=O)[C@@H](NC(=O)[C@@H](N)Cc1ccccc1)[C@@H](C)O)C(=O)N[C@@H](C)C(=O)N[C@H](C(=O)N[C@@H](CCCCN)C(=O)N[C@@H](CCCCN)C(=O)N[C@@H](Cc1ccc(O)cc1)C(=O)N[C@@H](CC(C)C)C(=O)N[C@@H](C)C(=O)N[C@@H](C)C(=O)N[C@H](C(=O)N[C@@H](CC(C)C)C(=O)NCC(=O)N[C@@H](CCCCN)C(=O)N[C@@H](CCCNC(=N)N)C(=O)N[C@@H](Cc1ccc(O)cc1)C(=O)N[C@@H](CCCCN)C(=O)N[C@@H](CCC(N)=O)C(=O)N[C@@H](CCCNC(=N)N)C(=O)N[C@H](C(=O)N[C@@H](CCCCN)C(=O)N[C@@H](CC(N)=O)C(=O)N[C@@H](CCCCN)C(N)=O)C(C)C)C(C)C)C(C)C | 56.7 | 11 | inactive | Not Active |
| CC[C@H](C)[C@@H](C(=O)N[C@@H](Cc1ccccc1)C(=O)N[C@H](C(=O)N[C@@H](CC(=O)O)C(=O)N[C@@H](CO)C(=O)N[C@@H](Cc1ccc(O)cc1)C(=O)N[C@@H](CO)C(=O)N[C@@H](CCCNC(=N)N)C(=O)N[C@@H](Cc1ccc(O)cc1)C(=O)N[C@@H](CCCNC(=N)N)C(=O)N[C@@H](CCCCN)C(=O)N[C@@H](CCC(N)=O)C(=O)N[C@@H](CCSC)C(=O)N[C@@H](C)C(=O)N[C@H](C(=O)N[C@@H](CCCCN)C(=O)N[C@@H](CCCCN)C(=O)N[C@@H](Cc1ccc(O)cc1)C(=O)N[C@@H](CC(C)C)C(=O)N[C@@H](C)C(=O)N[C@@H](C)C(=O)N[C@H](C(=O)N[C@@H](CC(C)C)C(=O)NCC(=O)N[C@@H](CCCCN)C(=O)N[C@@H](CCCNC(=N)N)C(=O)N[C@@H](Cc1ccc(O)cc1)C(=O)N[C@@H](CCCCN)C(=O)N[C@@H](CCC(N)=O)C(=O)N[C@@H](CCCNC(=N)N)C(=O)N[C@H](C(=O)N[C@@H](CCCCN)C(=O)N[C@@H](CC(N)=O)C(=O)N[C@@H](CCCCN)C(N)=O)C(C)C)C(C)C)C(C)C)[C@@H](C)O)N(C)C(=O)CNC(=O)[C@H](CC(=O)O)NC(=O)[C@H](CO)NC(=O)[C@@H](N)Cc1cnc[nH]1 | 158 | 52.5 | inactive | Not Active |
| CC[C@H](C)[C@H](NC(=O)CNC(=O)[C@H](CC(=O)O)NC(=O)[C@H](CO)NC(=O)[C@@H](N)Cc1cnc[nH]1)C(=O)N1CCc2ccccc2C1C(=O)N[C@H](C(=O)N[C@@H](CC(=O)O)C(=O)N[C@@H](CO)C(=O)N[C@@H](Cc1ccc(O)cc1)C(=O)N[C@@H](CO)C(=O)N[C@@H](CCCNC(=N)N)C(=O)N[C@@H](Cc1ccc(O)cc1)C(=O)N[C@@H](CCCNC(=N)N)C(=O)N[C@@H](CCCCN)C(=O)N[C@@H](CCC(N)=O)C(=O)N[C@@H](CCSC)C(=O)N[C@@H](C)C(=O)N[C@H](C(=O)N[C@@H](CCCCN)C(=O)N[C@@H](CCCCN)C(=O)N[C@@H](Cc1ccc(O)cc1)C(=O)N[C@@H](CC(C)C)C(=O)N[C@@H](C)C(=O)N[C@@H](C)C(=O)N[C@H](C(=O)N[C@@H](CC(C)C)C(N)=O)C(C)C)C(C)C)[C@@H](C)O (stereo partly drawn) | 2590 | – | inactive | Not Active |
| CC[C@H](C)[C@H](NC(=O)CNC(=O)[C@H](CC(=O)O)NC(=O)[C@H]1CCCN1C(=O)[C@@H](N)Cc1cnc[nH]1)C(=O)N[C@@H](Cc1ccccc1)C(=O)N[C@H](C(=O)N[C@@H](CC(=O)O)C(=O)N[C@@H](CO)C(=O)N[C@@H](Cc1ccc(O)cc1)C(=O)N[C@@H](CO)C(=O)N[C@@H](CCCNC(=N)N)C(=O)N[C@@H](Cc1ccc(O)cc1)C(=O)N[C@@H](CCCNC(=N)N)C(=O)N[C@@H](CCCCN)C(=O)N[C@@H](CCC(N)=O)C(=O)N[C@@H](CCSC)C(=O)N[C@@H](C)C(=O)N[C@H](C(=O)N[C@@H](CCCCN)C(=O)N[C@@H](CCCCN)C(=O)N[C@@H](Cc1ccc(O)cc1)C(=O)N[C@@H](CC(C)C)C(=O)N[C@@H](C)C(=O)N[C@@H](C)C(=O)N[C@H](C(=O)N[C@@H](CC(C)C)C(=O)NCC(=O)N[C@@H](CCCCN)C(=O)N[C@@H](CCCNC(=N)N)C(=O)N[C@@H](Cc1ccc(O)cc1)C(=O)N[C@@H](CCCCN)C(=O)N[C@@H](CCC(N)=O)C(=O)N[C@@H](CCCNC(=N)N)C(=O)N[C@H](C(=O)N[C@@H](CCCCN)C(=O)N[C@@H](CC(N)=O)C(=O)N[C@@H](CCCCN)C(N)=O)C(C)C)C(C)C)C(C)C)[C@@H](C)O | 76.3 | 35.5 | inactive | Not Active |
| CC[C@H](C)[C@H](NC(=O)CNC(=O)[C@H](CC(=O)O)NC(=O)[C@H](CO)NC(=O)[C@@H](N)Cc1cnc[nH]1)C(=O)N1Cc2ccccc2C1C(=O)N[C@H](C(=O)N[C@@H](CC(=O)O)C(=O)N[C@@H](CO)C(=O)N[C@@H](Cc1ccc(O)cc1)C(=O)N[C@@H](CO)C(=O)N[C@@H](CCCNC(=N)N)C(=O)N[C@@H](Cc1ccc(O)cc1)C(=O)N[C@@H](CCCNC(=N)N)C(=O)N[C@@H](CCCCN)C(=O)N[C@@H](CCC(N)=O)C(=O)N[C@@H](CCSC)C(=O)N[C@@H](C)C(=O)N[C@H](C(=O)N[C@@H](CCCCN)C(=O)N[C@@H](CCCCN)C(=O)N[C@@H](Cc1ccc(O)cc1)C(=O)N[C@@H](CC(C)C)C(=O)N[C@@H](C)C(=O)N[C@@H](C)C(=O)N[C@H](C(=O)N[C@@H](CC(C)C)C(N)=O)C(C)C)C(C)C)[C@@H](C)O (stereo partly drawn) | 3590 | – | inactive | Not Active |
| CC[C@H](C)[C@H](NC(=O)CNC(=O)[C@H](CC(=O)O)NC(=O)[C@H](CO)NC(=O)[C@@H](N)Cc1cnc[nH]1)C(=O)N1CCc2ccccc2C1C(=O)N[C@H](C(=O)N[C@@H](CC(=O)O)C(=O)N[C@@H](CO)C(=O)N[C@@H](Cc1ccc(O)cc1)C(=O)N[C@@H](CO)C(=O)N[C@@H](CCCNC(=N)N)C(=O)N[C@@H](Cc1ccc(O)cc1)C(=O)N[C@@H](CCCNC(=N)N)C(=O)N[C@@H](CCCCN)C(=O)N[C@@H](CCC(N)=O)C(=O)N[C@@H](CCSC)C(=O)N[C@@H](C)C(=O)N[C@H](C(=O)N[C@@H](CCCCN)C(=O)N[C@@H](CCCCN)C(=O)N[C@@H](Cc1ccc(O)cc1)C(=O)N[C@@H](CC(C)C)C(=O)N[C@@H](C)C(=O)N[C@@H](C)C(=O)N[C@H](C(=O)N[C@@H](CC(C)C)C(=O)NCC(=O)N[C@@H](CCCCN)C(=O)N[C@@H](CCCNC(=N)N)C(=O)N[C@@H](Cc1ccc(O)cc1)C(=O)N[C@@H](CCCCN)C(=O)N[C@@H](CCC(N)=O)C(=O)N[C@@H](CCCNC(=N)N)C(=O)N[C@H](C(=O)N[C@@H](CCCCN)C(=O)N[C@@H](CC(N)=O)C(=O)N[C@@H](CCCCN)C(N)=O)C(C)C)C(C)C)C(C)C)[C@@H](C)O (stereo partly drawn) (H-HSDGI[ξTiq(1-COOH)]TDSYSRYRKQMAVKKYLAAVLGKRYKQRVKNK-NH2) | 1550 | – | inactive | Not Active |
| CC[C@H](C)[C@H](NC(=O)CNC(=O)[C@H](CC(=O)O)NC(=O)[C@H](CO)NC(=O)[C@@H](N)Cc1cnc[nH]1)C(=O)N(C)[C@@H](Cc1ccccc1)C(=O)N[C@H](C(=O)N[C@@H](CC(=O)O)C(=O)N[C@@H](CO)C(=O)N[C@@H](Cc1ccc(O)cc1)C(=O)N[C@@H](CO)C(=O)N[C@@H](CCCNC(=N)N)C(=O)N[C@@H](Cc1ccc(O)cc1)C(=O)N[C@@H](CCCNC(=N)N)C(=O)N[C@@H](CCCCN)C(=O)N[C@@H](CCC(N)=O)C(=O)N[C@@H](CCSC)C(=O)N[C@@H](C)C(=O)N[C@H](C(=O)N[C@@H](CCCCN)C(=O)N[C@@H](CCCCN)C(=O)N[C@@H](Cc1ccc(O)cc1)C(=O)N[C@@H](CC(C)C)C(=O)N[C@@H](C)C(=O)N[C@@H](C)C(=O)N[C@H](C(=O)N[C@@H](CC(C)C)C(=O)NCC(=O)N[C@@H](CCCCN)C(=O)N[C@@H](CCCNC(=N)N)C(=O)N[C@@H](Cc1ccc(O)cc1)C(=O)N[C@@H](CCCCN)C(=O)N[C@@H](CCC(N)=O)C(=O)N[C@@H](CCCNC(=N)N)C(=O)N[C@H](C(=O)N[C@@H](CCCCN)C(=O)N[C@@H](CC(N)=O)C(=O)N[C@@H](CCCCN)C(N)=O)C(C)C)C(C)C)C(C)C)[C@@H](C)O | 1280 | – | inactive | Not Active |

From ChEMBL document CHEMBL1138520, “Molecular and conformational determinants of pituitary adenylate cyclase-activating polypeptide (PACAP) for activation of the PAC1 receptor” (J Med Chem, 2009)
